Results taken from ChEMBL document CHEMBL1148313, “A new class of nonpeptide bradykinin B(2) receptor ligand, incorporating a 4-aminoquinoline framework. Identification of a key pharmacophore to determine species difference and agonist/antagonist profile” (J Med Chem, 2004).

Key:
Cavia porcellus [1] = experiment: In vivo functional antagonistic activity in inhibiting BK (5 ug/kg, i.v.) induced bronchoconstriction in guinea pigs by 10 ug/kg iv administration
Outline: (§1)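 Male Hartley guinea pigs (470–750 g), fasted overnight, pentobarbital 30 mg/kg i.p., ventilated 10 mL/kg at 60 breaths/min, alcuronium 0.5 mg/kg i.v., propranolol 10 mg/kg s.c. BK in saline/0.1% BSA i.v.; compound in 5% citric acid i.v. 25 min after first BK, BK repeated 5 min later. Peak insufflation pressure rise (Konzett–Rössler); % inhibition versus vehicle, n = 3–4.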

B2 bradykinin receptor [2] = biological target: T1, B2 bradykinin receptor (Cavia porcellus, UniProt O70526); experiment: Inhibition of specific binding of [3H]BK at 0.06 nM to bradykinin receptor B2 in guinea pig ileum membrane preparations by 50%.; assay type: cell membranes
T1 sequence (O70526 whole entry): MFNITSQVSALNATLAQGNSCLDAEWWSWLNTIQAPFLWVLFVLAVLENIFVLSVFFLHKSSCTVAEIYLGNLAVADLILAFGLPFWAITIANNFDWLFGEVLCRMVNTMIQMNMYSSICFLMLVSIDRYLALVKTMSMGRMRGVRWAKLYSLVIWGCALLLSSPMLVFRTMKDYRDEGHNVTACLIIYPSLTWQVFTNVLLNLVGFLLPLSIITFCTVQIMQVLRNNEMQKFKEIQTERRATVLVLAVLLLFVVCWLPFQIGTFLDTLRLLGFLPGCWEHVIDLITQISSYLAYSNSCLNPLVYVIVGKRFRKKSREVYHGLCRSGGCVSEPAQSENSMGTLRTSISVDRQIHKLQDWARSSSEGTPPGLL
Outline: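 Ileum membranes from male Hartley guinea pigs, 0.2 mg protein/mL, in TES pH 6.8 containing phenanthroline, bacitracin, DTT, captopril and 0.1% BSA. Incubated with [3H]BK and compound at room temperature for 60 min. GF/B filtration, scintillation counting; nonspecific binding with 1 μM BK. Three experiments.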

B2 bradykinin receptor [3] = biological target: T2, B2 bradykinin receptor (Homo sapiens, UniProt P30411); experiment: Inhibition of specific binding of [3H]BK at 1 nM to human bradykinin receptor B2 expressed in CHO cells by 50%.; assay type: cell-based
T2 sequence (P30411 whole entry): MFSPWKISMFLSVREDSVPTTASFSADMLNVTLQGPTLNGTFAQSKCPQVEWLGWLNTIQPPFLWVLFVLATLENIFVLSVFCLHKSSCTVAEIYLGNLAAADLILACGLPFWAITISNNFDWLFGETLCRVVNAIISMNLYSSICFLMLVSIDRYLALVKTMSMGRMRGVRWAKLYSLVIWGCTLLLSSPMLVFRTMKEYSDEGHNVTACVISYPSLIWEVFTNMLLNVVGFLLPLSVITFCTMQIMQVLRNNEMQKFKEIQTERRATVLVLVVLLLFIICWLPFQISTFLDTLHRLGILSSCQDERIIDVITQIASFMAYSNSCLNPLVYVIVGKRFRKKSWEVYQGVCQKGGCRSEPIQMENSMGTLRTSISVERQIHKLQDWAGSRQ
Outline: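 Intact CHO (dhfr−) cells stably expressing human B2, seeded 3.0 × 10⁴/well for 1 day. Incubated with [3H]BK and compound 2 h at 4 °C in HEPES/N-methyl-D-glucamine buffer pH 7.2 with enalaprilat, bacitracin and 0.1% BSA. Cells lysed in SDS/NaOH and counted; nonspecific binding with 1 μM BK. Three experiments.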

CHO [4] = experiment: Relative agonistic activity in IP formation compared to BK (10 nM) IPs in CHO cells expressing the cloned human B2 receptor at 10 uM concentration; assay type: functional, Cricetulus griseus
Outline: (§2)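 Human B2-CHO cells labeled 24 h with [3H]inositol (1 μCi/mL). Preincubated in PBS/0.2% BSA with 10 mM LiCl for 30 min at 37 °C, then compound for 30 min at 37 °C. Stopped with 5% TCA. IP1–IP3 separated on AG 1-X8 and counted. Basal counts subtracted; response expressed relative to 10 nM BK.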

CHO [5] = experiment: Relative agonistic activity in IP formation compared to BK (10 nM) IPs in CHO cells expressing the cloned human B2 receptor at 1 uM concentration; assay type: functional, Cricetulus griseus; outline: as §2
Cavia porcellus [6] = experiment: In vivo functional antagonistic activity in inhibiting BK (5 ug/kg, i.v.) induced bronchoconstriction in guinea pigs by 100 ug/kg iv administration; outline: as §1

IC50 (B2 bradykinin receptor [2]) [nM] | IC50 (B2 bradykinin receptor [3]) [nM] | SMILES | Inhibition (Cavia porcellus [1]) [%] | Relative agonistic activity (CHO [4]) [%] | Relative agonistic activity (CHO [5]) [%] | Inhibition (Cavia porcellus [6]) [%]
2300 | 87 | CNC(=O)c1ccc(/C=C/C(=O)NCC(=O)N(C)c2ccc(Cl)c(COc3cccc4c(N5CCCC5)cc(C)nc34)c2Cl)cc1 | – | – | – | –
49 | 41 | CNC(=O)c1ccc(/C=C/C(=O)NCC(=O)N(C)c2ccc(Cl)c(COc3cccc4c(NCCOC)cc(C)nc34)c2Cl)cc1 | – | – | – | –
560 | 19 | CNC(=O)c1ccc(/C=C/C(=O)NCC(=O)N(C)c2ccc(Cl)c(COc3cccc4c(N(CCOC)CCOC)cc(C)nc34)c2Cl)cc1 | – | – | – | –
8.1 | 4 | Cc1cc(N(C)C)c2cccc(OCc3c(Cl)ccc(N(C)C(=O)CNC(=O)/C=C/c4ccc(C(=O)N(C)C)nc4)c3Cl)c2n1.Cl.Cl.Cl.Cl | 89.7 | – | – | –
21 | 4.8 | CC(=O)Nc1ccc(/C=C/C(=O)NCC(=O)N(C)c2ccc(Cl)c(COc3cccc4c(N(C)C)cc(C)nc34)c2Cl)cc1C.Cl.Cl.Cl.Cl | – | – | – | 94.7
5.6 | 2 | CNC(=O)c1ccc(/C=C/C(=O)NCC(=O)N(C)c2ccc(Cl)c(COc3cccc4c(N(C)C)cc(C)nc34)c2Cl)cc1OC.Cl.Cl.Cl.Cl | 88.7 | – | – | –
28 | 5.9 | Cc1cc(N(C)C)c2cccc(OCc3c(Cl)ccc(N(C)C(=O)CNC(=O)/C=C/c4ccc(C(=O)NCc5ccccn5)cc4)c3Cl)c2n1.Cl | – | – | – | 97.3
2300 | 2500 | CNC(=O)c1ccc(/C=C/C(=O)NCC(=O)N(C)c2ccc(Cl)c(COc3cccc4c(NCCN(C)C)cc(C)nc34)c2Cl)cc1 | – | – | – | –
6.9 | 0.47 | Cc1cc(N(C)C)c2cccc(OCc3c(Cl)ccc(N(C)C(=O)CNC(=O)/C=C/c4ccc(NC(=O)c5ccncc5)cc4)c3Cl)c2n1.Cl | 59 | – | – | –
85 | 1.1 | CNC(=O)c1ccc(/C=C/C(=O)NCC(=O)N(C)c2ccc(Cl)c(COc3cccc4c(N5CCOCC5)cc(C)nc34)c2Cl)cn1.Cl | – | – | – | 72.3
1.2 | 1.6 | CNC(=O)c1ccc(/C=C/C(=O)NCC(=O)N(C)c2ccc(Cl)c(COc3cccc4c(N(C)C)cc(C)nc34)c2Cl)cn1.Cl | 85.5 | – | – | –
5.1 | 0.7 | Cc1cc(N(C)C)c2cccc(OCc3c(Cl)ccc(N(C)C(=O)CNC(=O)/C=C/c4ccc(C(=O)Nc5ccncc5)cc4)c3Cl)c2n1.Cl | 86.3 | – | – | –
6.3 | 4.2 | CC(=O)Nc1ccc(/C=C/C(=O)NCC(=O)N(C)c2ccc(Cl)c(COc3cccc4c(N(C)C)cc(C)nc34)c2Cl)cn1.Cl | 89.4 | – | – | –

Further lines, the compound ahead of its results:

SMILES | IC50 (B2 bradykinin receptor [2]) [nM] | IC50 (B2 bradykinin receptor [3]) [nM] | Inhibition (Cavia porcellus [1]) [%] | Relative agonistic activity (CHO [4]) [%] | Relative agonistic activity (CHO [5]) [%] | Inhibition (Cavia porcellus [6]) [%]
Cc1cc(N(C)C)c2cccc(OCc3c(Cl)ccc(N(C)C(=O)CNC(=O)/C=C/c4ccc(C(=O)N(C)C)cc4)c3Cl)c2n1.Cl.Cl | – | – | 73.4 | – | – | –
CNC(=O)c1ccc(/C=C/C(=O)NCC(=O)N(C)c2ccc(Cl)c(COc3cccc4c(N5CCN(C)CC5)cc(C)nc34)c2Cl)cc1 | 1500 | 98 | – | – | – | –
CNC(=O)c1ccc(/C=C/C(=O)NCC(=O)N(C)c2ccc(Cl)c(COc3cccc4c(N5CCCCC5)cc(C)nc34)c2Cl)cc1.Cl.Cl.Cl.Cl | 68 | 1.1 | – | 4.2 | 4.4 | –
CNC(=O)c1ccc(/C=C/C(=O)NCC(=O)N(C)c2ccc(Cl)c(COc3cccc4c(N5CCCCCC5)cc(C)nc34)c2Cl)cc1 | 840 | 37 | – | – | – | –
Cc1cc(N2CCOCC2)c2cccc(OCc3c(Cl)ccc(N(C)C(=O)CNC(=O)/C=C/c4ccc(N5CCCC5=O)cc4)c3Cl)c2n1.Cl.Cl.Cl.Cl | 13 | 1.8 | – | 9.2 | 6 | –
Cc1cc(N2CCCCC2)c2cccc(OCc3c(Cl)ccc(N(C)C(=O)CNC(=O)/C=C/c4ccc(C(=O)N(C)C)cc4)c3Cl)c2n1.Cl.Cl.Cl.Cl | 30 | 0.76 | – | 21.8 | 17.2 | –
Cc1cc(N2CCCCC2)c2cccc(OCc3c(Cl)ccc(N(C)C(=O)CNC(=O)/C=C/c4ccc(N5CCCC5=O)cc4)c3Cl)c2n1.Cl.Cl.Cl.Cl | 28 | 1.2 | – | 18.7 | 14.8 | –
Cc1cc(N2CCOCC2)c2cccc(OCc3c(Cl)ccc(N(C)C(=O)CNC(=O)/C=C/c4ccc(C(=O)N(C)C)cc4)c3Cl)c2n1 | 43 | 0.88 | – | – | – | –
CNC(=O)c1ccc(/C=C/C(=O)NCC(=O)N(C)c2ccc(Cl)c(COc3cccc4c(N5CCOCC5)cc(C)nc34)c2Cl)cc1.Cl.Cl.Cl.Cl | 12 | 2.7 | – | -1.9 | 0.9 | –
CC(=O)Nc1ccc(/C=C/C(=O)NCC(=O)N(C)c2ccc(Cl)c(COc3cccc4c(N5CCOCC5)cc(C)nc34)c2Cl)cn1 | 65 | 1.8 | – | – | – | 47.8
Cc1cc(N2CCCCC2)c2cccc(OCc3c(Cl)ccc(N(C)C(=O)CNC(=O)/C=C/c4ccc(C(=O)Nc5ccncc5)cc4)c3Cl)c2n1.Cl | 240 | 0.52 | – | 12.7 | 5.7 | –
Cc1cc(N2CCCCC2)c2cccc(OCc3c(Cl)ccc(N(C)C(=O)CNC(=O)/C=C/c4ccc(NC(=O)c5ccncc5)cc4)c3Cl)c2n1.Cl | 75 | 1.6 | – | 5.3 | 5.6 | –
Cc1cc(N(C)C)c2cccc(OCc3c(Cl)ccc(N(C)C(=O)CNC(=O)Nc4cccc(C(=O)Nc5ccncc5)c4)c3Cl)c2n1.Cl | 12 | 2.2 | – | – | – | 97.7
Cc1cc(N2CCOCC2)c2cccc(OCc3c(Cl)ccc(N(C)C(=O)CNC(=O)/C=C/c4ccc(NC(=O)c5ccncc5)cc4)c3Cl)c2n1.Cl | 29 | 1 | – | 0.9 | -0.1 | –
Cc1cc(N2CCOCC2)c2cccc(OCc3c(Cl)ccc(N(C)C(=O)CNC(=O)/C=C/c4ccc(C(=O)Nc5ccncc5)cc4)c3Cl)c2n1.Cl | 37 | 0.64 | 46.2 | – | – | 91.8
Cc1cc(N2CCCCC2)c2cccc(OCc3c(Cl)ccc(N(C)C(=O)CNC(=O)/C=C/c4ccc(C(=O)NCc5ccccn5)cc4)c3Cl)c2n1.Cl | 40 | 2.5 | – | – | – | 72.6
